Measurements from ChEMBL document CHEMBL1821649, “Synthesis, characterization of some benzazoles bearing pyridine moiety: search for novel anticancer agents” (2011).

Tests used:
Format in all cases: functional
COLO 205 = experiment: Antitumor activity against human COLO205 cells after 48 hrs by SRB assay; conditions: COLO 205, 48 h
How it was run: (§1)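 NCI-60 human tumour cell panel run under the National Cancer Institute Drug Evaluation Branch protocol. Compounds passing a single-dose prescreen were retested on all lines at five 10-fold dilutions. Growth was expressed as percent growth of treated cells. Response parameters were GI50 (molar concentration giving 50% growth inhibition), TGI (total growth inhibition) and LC50 (median lethal concentration).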

NCI-H460 = experiment: Antitumor activity against human NCI-H460 cells after 48 hrs by SRB assay; conditions: NCI-H460, 48 h; how it was run: as §1
NCI-H23 = experiment: Antitumor activity against human NCI-H23 cells after 48 hrs by SRB assay; conditions: NCI-H23, 48 h; how it was run: as §1
NCI-H522 = experiment: Antitumor activity against human NCI-H522 cells after 48 hrs by SRB assay; conditions: NCI-H522, 48 h; how it was run: as §1
HOP-92 = experiment: Antitumor activity against human HOP92 cells after 48 hrs by SRB assay; conditions: HOP-92, 48 h; how it was run: as §1
MOLT-4 = experiment: Antitumor activity against human MOLT4 cells after 48 hrs by SRB assay; conditions: MOLT-4, 48 h; how it was run: as §1
SNB-75 = experiment: Antitumor activity against human SNB75 cells after 48 hrs by SRB assay; conditions: SNB-75, 48 h; how it was run: as §1
U-251 = experiment: Antitumor activity against human U251 cells after 48 hrs by SRB assay; conditions: U-251, 48 h
How it was run: (§2)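 NCI-60 human cancer cell line panel run under the NCI Drug Evaluation Branch protocol. Compounds were first screened at a single dose. Those meeting preset inhibition thresholds were retested at five 10-fold dilutions. Output was percent growth of treated cells, given as % growth inhibition. GI50, TGI and LC50 values were derived from the five-dose data.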

OVCAR-4 = experiment: Antitumor activity against human OVCAR4 cells after 48 hrs by SRB assay; conditions: OVCAR-4, 48 h; how it was run: as §1
OVCAR-3 = experiment: Antitumor activity against human OVCAR3 cells after 48 hrs by SRB assay; conditions: OVCAR-3, 48 h; how it was run: as §1
OVCAR-5 = experiment: Antitumor activity against human OVCAR5 cells after 48 hrs by SRB assay; conditions: OVCAR-5, 48 h; how it was run: as §1
IGROV-1 = experiment: Antitumor activity against human IGROV1 cells after 48 hrs by SRB assay; conditions: IGROV-1, 48 h; how it was run: as §1
NCI/ADR-RES = experiment: Antitumor activity against human NCI/ADR-RES cells after 48 hrs by SRB assay; how it was run: as §1
SK-OV-3 = experiment: Antitumor activity against human SKOV3 cells after 48 hrs by SRB assay; conditions: SK-OV-3, 48 h; how it was run: as §1
SK-MEL-5 = experiment: Antitumor activity against human SK-MEL-5 cells after 48 hrs by SRB assay; conditions: SK-MEL-5, 48 h; how it was run: as §1
SK-MEL-28 = experiment: Antitumor activity against human SK-MEL-28 cells after 48 hrs by SRB assay; conditions: SK-MEL-28, 48 h; how it was run: as §1
A498 = experiment: Antitumor activity against human A498 cells after 48 hrs by SRB assay; conditions: A498, 48 h; how it was run: as §1
ACHN = experiment: Antitumor activity against human ACHN cells after 48 hrs by SRB assay; how it was run: as §1
SN12C = experiment: Antitumor activity against human SN12C cells after 48 hrs by SRB assay; how it was run: as §1
DU-145 = experiment: Antitumor activity against human DU145 cells after 48 hrs by SRB assay; conditions: DU-145, 48 h; how it was run: as §1
MCF7 = experiment: Antitumor activity against human MCF7 cells after 48 hrs by SRB assay; conditions: MCF7, 48 h; how it was run: as §1
MDA-MB-231 = experiment: Antitumor activity against human MDA-MB-231 cells after 48 hrs by SRB assay; conditions: MDA-MB-231, 48 h; how it was run: as §1
[1] = Antitumor activity against human Hs 578T cells after 48 hrs by SRB assay; how it was run: as §1
BT-549 = experiment: Antitumor activity against human BT549 cells after 48 hrs by SRB assay; conditions: BT-549, 48 h; how it was run: as §1
T47D = experiment: Antitumor activity against human T47D cells after 48 hrs by SRB assay; how it was run: as §2
MDA-MB-468 = experiment: Antitumor activity against human MDA-MB-468 cells after 48 hrs by SRB assay; conditions: MDA-MB-468, 48 h; how it was run: as §1
[2] = Antitumor activity against human […] cells after 48 hrs by SRB assay; how it was run: as §1
RXF 393 = experiment: Antitumor activity against human RXF393 cells after 48 hrs by SRB assay; conditions: RXF 393, 48 h; how it was run: as §1
SF-539 = experiment: Antitumor activity against human SF539 cells after 48 hrs by SRB assay; conditions: SF-539, 48 h; how it was run: as §1
SF-295 = experiment: Antitumor activity against human SF295 cells after 48 hrs by SRB assay; conditions: SF-295, 48 h; how it was run: as §1
HCT-116 = experiment: Antitumor activity against human HCT116 cells after 48 hrs by SRB assay; conditions: HCT-116, 48 h; how it was run: as §1
[3] = read-out: LC50 (the source's name)

SMILES: Cc1cc2nc(-c3c(N)ncc(C#N)c3-c3ccc(Cl)cc3)[nH]c2cc1C
- GI50 (COLO 205): 6.24 µM
- LC50 (COLO 205): > 100 µM
- TGI (COLO 205): 83.4 µM
- GI50 (NCI-H460): 3.04 µM
- LC50 (median lethal concentration) (NCI-H460): > 100 µM
- TGI (NCI-H460): > 100 µM
- GI50 (NCI-H23): 8.1 µM
- LC50 (NCI-H23): 99.7 µM
- TGI (NCI-H23): 30.7 µM
- GI50 (NCI-H522): 4.07 µM
- LC50 (NCI-H522): 96.5 µM
- TGI (NCI-H522): 27.9 µM
- GI50 (HOP-92): 0.275 µM
- LC50 (HOP-92): 44.2 µM
- TGI (HOP-92): 5.23 µM
- GI50 (MOLT-4): 100 µM
- LC50 (MOLT-4): > 100 µM
- TGI (MOLT-4): > 100 µM
- GI50 (SNB-75): 12.9 µM
- LC50 (SNB-75): 81.3 µM
- TGI (SNB-75): 32.4 µM
- GI50 (U-251): 5.48 µM
- TGI (U-251): 21.4 µM
- CC50 (U-251; [3]): 66.2 µM
- GI50 (OVCAR-4): 4.4 µM
- TGI (OVCAR-4): 25.4 µM
- CC50 (OVCAR-4; [3]): > 100 µM
- GI50 (OVCAR-3): 13.9 µM
- TGI (OVCAR-3): 76 µM
- CC50 (OVCAR-3; [3]): > 100 µM
- GI50 (OVCAR-5): 14.7 µM
- TGI (OVCAR-5): > 100 µM
- CC50 (OVCAR-5; [3]): > 100 µM
- GI50 (IGROV-1): 18.7 µM
- LC50 (IGROV-1): > 100 µM
- TGI (IGROV-1): > 100 µM
- GI50 (NCI/ADR-RES): 15.7 µM
- TGI (NCI/ADR-RES): > 100 µM
- CC50 (NCI/ADR-RES; [3]): > 100 µM
- GI50 (SK-OV-3): 11.9 µM
- LC50 (SK-OV-3): 65.1 µM
- TGI (SK-OV-3): 27.9 µM
- GI50 (SK-MEL-5): 10 µM
- LC50 (SK-MEL-5): > 100 µM
- TGI (SK-MEL-5): 33.4 µM
- GI50 (SK-MEL-28): 5.8 µM
- LC50 (median lethal concentration) (SK-MEL-28): > 100 µM
- TGI (SK-MEL-28): 40.2 µM
- GI50 (A498): 11.8 µM
- TGI (A498): 59.2 µM
- CC50 (A498; [3]): > 100 µM
- GI50 (ACHN): 11.1 µM
- TGI (ACHN): > 100 µM
- CC50 (ACHN; [3]): > 100 µM
- GI50 (SN12C): 31 µM
- TGI (SN12C): > 100 µM
- CC50 (SN12C; [3]): > 100 µM
- GI50 (DU-145): 5.68 µM
- TGI (DU-145): 27.1 µM
- CC50 (DU-145; [3]): 93.1 µM
- GI50 (MCF7): 9.34 µM
- TGI (MCF7): > 100 µM
- CC50 (MCF7; [3]): > 100 µM
- GI50 (MDA-MB-231): 10.5 µM
- TGI (MDA-MB-231): 44.2 µM
- CC50 (MDA-MB-231; [3]): > 100 µM
- GI50 [1]: 12 µM
- TGI [1]: > 100 µM
- CC50 [1, 3]: > 100 µM
- GI50 (BT-549): 37.6 µM
- TGI (BT-549): > 100 µM
- CC50 (BT-549; [3]): > 100 µM
- GI50 (T47D): 4.63 µM
- TGI (T47D): > 100 µM
- CC50 (T47D; [3]): > 100 µM
- GI50 (MDA-MB-468): 12.4 µM
- TGI (MDA-MB-468): 51.5 µM
- CC50 (MDA-MB-468; [3]): > 100 µM
- GI50 [2]: 19.8 µM
- TGI [2]: 84.2 µM
- CC50 [2, 3]: > 100 µM
- GI50 (RXF 393): 3.18 µM
- TGI (RXF 393): 13.7 µM
- CC50 (RXF 393; [3]): 42.6 µM
- GI50 (SF-539): 2.07 µM
- TGI (SF-539): 5.78 µM
- CC50 (SF-539; [3]): 27 µM
- GI50 (SF-295): 10 µM
- TGI (SF-295): 27.5 µM
- CC50 (SF-295; [3]): 75.6 µM
- GI50 (HCT-116): 3.47 µM
- TGI (HCT-116): 19.7 µM
- CC50 (HCT-116; [3]): 66.3 µM
